Assay results as given in ChEMBL document CHEMBL1212693, “Dorsomorphin inhibits BMP signals required for embryogenesis and iron metabolism” (Nat Chem Biol, 2008).
The source made the active and inactive calls. The rule behind the calls is not given here.

What was measured:
Danio rerio [1] = species on record: Danio rerio; assay: Inhibition of BMPR1 in zebrafish assessed as severity of embryonic axis dorsalization at 10 uM treated continuously from 10 hrs post-fertilization measured at 48 hrs; set-up: scale not given: the % may be the effect or the level left
Mus musculus [2] = assay: Inhibition of iron-dextran conjugate-induced hepcidin mRNA expression in C57BL/6 mouse at 10 mg/kg, iv after 6 hrs by qRT-PCR analysis; type: functional, organism-based; set-up: dose 10 mg/kg
Danio rerio [3] = species on record: Danio rerio; assay: Inhibition of BMPR1 in zebrafish assessed as severity of embryonic axis dorsalization at 10 uM treated at 2 to 6 hrs post-fertilization measured at 48 hrs; set-up: scale not given: the % may be the effect or the level left
Danio rerio [4] = species on record: Danio rerio; assay: Inhibition of BMPR1 in zebrafish assessed as penetrance of moderate embryonic axis dorsalization at 2 uM treated at 3 hrs post-fertilization measured at 48 hrs; set-up: scale not given: the % may be the effect or the level left
Mus musculus [5] = assay: Inhibition of iron-dextran conjugate-induced Smad-1 phosphorylation in C57BL/6 mouse at 23 ug/g, iv after 1 hr; type: functional, organism-based
Danio rerio [6] = species on record: Danio rerio; assay: Inhibition of BMPR1 in zebrafish assessed as penetrance of normal embryonic axis dorsalization at 10 uM treated at 6 to 8 hrs post-fertilization measured at 48 hrs; set-up: scale not given: the % may be the effect or the level left
Danio rerio [7] = species on record: Danio rerio; assay: Inhibition of BMPR1 in zebrafish assessed as penetrance of mild embryonic axis dorsalization at 0.5 uM treated at 3 hrs post-fertilization measured at 48 hrs; set-up: scale not given: the % may be the effect or the level left
Outline: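 Compound added at the stated times and concentrations. Gross morphology scored visually at up to 48 h.p.f. for dorsalization of the embryonic axis.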

Danio rerio [8] = species on record: Danio rerio; assay: Inhibition of BMPR1 in zebrafish assessed as severity of embryonic axis dorsalization at 10 uM treated at 2 to 4 hrs post-fertilization measured at 48 hrs; set-up: scale not given: the % may be the effect or the level left
[9] = (§1) Inhibition of BMPR1-mediated Smad-8 phosphorylation in BMP4-stimulated mouse PASMC treated 30 mins before BMP4 challenge measured after 30 mins by immunoblot analysis
Outline: (§2)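 Mouse PASMCs were held 24 h in RPMI with 0.5% FCS. They were preincubated 30 min with test agent, noggin or vehicle, then exposed to recombinant BMP4 for 30 min. SDS lysates were immunoblotted for phospho-SMAD1/5/8 and bands quantified by phosphorimager. Dose-dependence was fitted as a Hill plot.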

Mus musculus [10] = species on record: Mus musculus; assay: as §1; outline: as §2
Mus musculus [11] = species on record: Mus musculus; assay: Inhibition of BMPR1-mediated Smad-1 phosphorylation in BMP7-stimulated mouse PASMC at 4 uM treated 30 mins before BMP7 challenge measured after 30 mins by immunoblot analysis
Outline: (§3)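 Wild-type mouse PASMCs were kept in RPMI with 0.5% FCS for 24 h. They were preincubated with compound or vehicle for 30 min, then stimulated for 30 min with recombinant BMP2, BMP4, BMP6 or BMP7 at 10 ng ml−1. Lysates in SDS buffer were immunoblotted with anti-phospho-SMAD1/5/8. Total SMAD1 and α-tubulin served as loading controls, and bands were quantified by phosphorimager.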

Mus musculus [12] = species on record: Mus musculus; assay: Inhibition of BMPR1-mediated Smad-5 phosphorylation in BMP6-stimulated mouse BMPR2 deficient PASMC at 4 uM treated 30 mins before BMP6 challenge measured after 30 mins by immunoblot analysis
Mus musculus [13] = species on record: Mus musculus; assay: Inhibition of BMPR1-mediated Smad-5 phosphorylation in BMP2-stimulated mouse PASMC at 4 uM treated 30 mins before BMP2 challenge measured after 30 mins by immunoblot analysis; outline: as §3
Mus musculus [14] = species on record: Mus musculus; assay: Inhibition of BMPR1-mediated Smad-8 phosphorylation in BMP7-stimulated mouse PASMC at 4 uM treated 30 mins before BMP7 challenge measured after 30 mins by immunoblot analysis; outline: as §3
Danio rerio [15] = species on record: Danio rerio; assay: Inhibition of BMPR1 in zebrafish assessed as decrease in eve1 expression at 10 uM treated at 18-somite stage measured at 48 hrs

Question: Which Activity (Danio rerio [1]) does the source give for `c1cc(-c2cnn3cc(-c4ccc(OCCN5CCCCC5)cc4)cnc23)ccn1` [DORSOMORPHIN] here?
Answer: 0%

Question: And the inhibition (Mus musculus [2])?
Answer: Active

Question: What about the Activity (Danio rerio [3]) of the same molecule?
Answer: 39%

Question: What about the Activity (Danio rerio [4]) of the same molecule?
Answer: 0%

Question: What about the inhibition (Mus musculus [5]) of the same molecule?
Answer: Active

Question: What about the Activity (Danio rerio [6]) of the same molecule?
Answer: 0%

Question: And the Activity (Danio rerio [7])?
Answer: 0%

Question: And the Activity (Danio rerio [8])?
Answer: 0%

Question: And the IC50 [9]?
Answer: 470 nM

Question: What about the inhibition (Mus musculus [10]) of the same molecule?
Answer: Dose-dependent effect

Question: And the inhibition (Mus musculus [11])?
Answer: Active

Question: And the inhibition (Mus musculus [12])?
Answer: Active

Question: What about the inhibition (Mus musculus [13]) of the same molecule?
Answer: Active

Question: What about the inhibition (Mus musculus [14]) of the same molecule?
Answer: Active

Question: What about the inhibition (Danio rerio [15]) of the same molecule?
Answer: Active
